# SKKanGAS inh: inhibitors of SKKanGAS S. pyogenes growth in kanamycin (SK-promoter or general growth effect); BacTiter-Glo, 6 h; inhibition, % at 7.5 µM; hit rate 1.3% among 300,000; AID 1662;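 active = mean replicate score, as percent of positive control median, at least 50; inconclusive = mean below 50 but one replicate at or above 50; inactive = mean and every replicate below 50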;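 note: strain carries kanamycin resistance gene driven by streptokinase promoter and grows in 40 µg/ml kanamycin; loss of luminescence reflects streptokinase promoter inhibition or plain growth inhibition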
# Beta apoptosis: blocks beta cell apoptosis | INS-1E cytokine-induced death, ATP luminescence, 48 h; percent of positive-control rescue, neutral wells zero | protection from apoptosis, % (test concentration not listed) | hit rate 0.8% among 300,000 | AID 435005;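 active = Every replicate reaches about 75%, or at least half do and their mean reaches it too, limit read from the data; inconclusive = At least half of replicates reach the limit but their mean does not; inactive = Under half of replicates reach the limit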;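 note: higher means more ATP so stronger rescue from cytokine killing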
# XBP1 UPR activ: adaptive UPR (XBP1) activation; activation, % at 20 µM; CHO-XBP1 luciferase reporter, IRE1-XBP1 UPR activation, luminescence; percent of tunicamycin response, DMSO as zero; hit rate 0.33% among 330,000;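 active = versus positive control, 20 µM dose yields 30% or more activation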
#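 Assay system: CHO-XBP1 luciferase reporter cells; Schedule: 6 h treatment, 37 °C; Detection: glow luminescence from Steady-Glo reagent; Benchmarks: high control tunicamycin 10 µg/mL final, low control DMSO vehicle only.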
# Mdm2 MdmX PPI: human Mdm2/MdmX binding inhibition | O15151+Q00987 | SaOS-2 split-luciferase Mdm2/MdmX complementation, luminescence | inhibition, % at 8 µM | hit rate 3% among 330,000 | AID 485346;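 active = inhibition of at least 50% at 8 µM in the primary screen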
# Target sequence (O15151 whole entry, looked up): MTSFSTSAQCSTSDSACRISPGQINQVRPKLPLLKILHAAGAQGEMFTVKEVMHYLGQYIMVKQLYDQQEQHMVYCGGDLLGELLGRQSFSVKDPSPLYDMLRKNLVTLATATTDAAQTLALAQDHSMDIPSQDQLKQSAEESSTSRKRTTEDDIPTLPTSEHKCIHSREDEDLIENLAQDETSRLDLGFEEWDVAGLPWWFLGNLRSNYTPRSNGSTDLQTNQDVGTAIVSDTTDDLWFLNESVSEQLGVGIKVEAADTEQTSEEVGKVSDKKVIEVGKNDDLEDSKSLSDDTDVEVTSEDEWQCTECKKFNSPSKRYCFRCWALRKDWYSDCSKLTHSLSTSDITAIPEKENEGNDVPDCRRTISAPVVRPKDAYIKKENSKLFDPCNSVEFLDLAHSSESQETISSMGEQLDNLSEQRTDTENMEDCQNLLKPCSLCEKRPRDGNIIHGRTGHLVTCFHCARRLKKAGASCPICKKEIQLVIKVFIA
# Target sequence (Q00987 whole entry, looked up): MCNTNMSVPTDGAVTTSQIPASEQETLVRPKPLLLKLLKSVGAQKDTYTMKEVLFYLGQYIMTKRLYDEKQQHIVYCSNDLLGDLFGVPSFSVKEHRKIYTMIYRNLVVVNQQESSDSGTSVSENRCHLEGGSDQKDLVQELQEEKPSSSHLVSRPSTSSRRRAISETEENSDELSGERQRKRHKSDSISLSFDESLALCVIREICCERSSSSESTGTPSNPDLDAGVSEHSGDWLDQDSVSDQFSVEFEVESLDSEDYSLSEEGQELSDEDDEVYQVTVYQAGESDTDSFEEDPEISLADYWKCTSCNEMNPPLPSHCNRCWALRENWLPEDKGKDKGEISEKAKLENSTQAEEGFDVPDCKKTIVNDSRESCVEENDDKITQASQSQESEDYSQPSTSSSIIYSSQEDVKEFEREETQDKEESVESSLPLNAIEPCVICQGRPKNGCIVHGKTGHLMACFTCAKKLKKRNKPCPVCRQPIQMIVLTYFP
# CHOP UPR activ: activators of apoptotic arm of unfolded protein response (CHOP) | hit rate 0.34% among 330,000 | CHO-CHOP luciferase reporter, UPR activation, luminescence; percent of tunicamycin response over DMSO baseline | activation, % at 10 µM;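 active = at 10 µM dose, activation of 40% or more, normalized to positive control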
#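 System: CHO CHOP reporter cells. Amount: 500 cells per well. Buffer or medium: F12 medium, 10% FBS. Compound dosing: one dose, 10 µM in 0.5% DMSO. Incubation: 6 h compound exposure at 37 °C after overnight seeding. Technique: Steady-Glo luciferase luminescence. Benchmarks: tunicamycin and DMSO controls.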
# CSC inhib: blocks cancer stem cells | AID 2717 | inhibition, % at 7.5 µM | hit rate 1.1% among 300,000 | cancer stem cell-like cells viability, luminescence; in the data active = inhibition above about 75%; inconclusive = no clear call, values can overlap the other calls; tested in HMLE shEcad cells
# Mdm2-MdmX conf: human Mdm2/MdmX binding inhibition, confirmed | hit rate 55% among 10,000 | inhibition, % at 8 µM | luminescent assay | shares compounds with Mdm2 MdmX PPI | AID 489028; in the data active = inhibition above about 40%
# Full FLuc ctr: inhibits full-length luciferase, flagging false Mdm2/MdmX hits | SaOS-2 full-length luciferase counterscreen, luminescence | inhibition, % at 8 µM | shares compounds with Mdm2 MdmX PPI | hit rate 77% among 6,200;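 active = mean inhibition at 8 µM reaching about 37%, which flags the compound as non-specific, limit read from the data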;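 note: p53-null SaOS-2 cells with luciferase driven by a doxycycline-inducible promoter; compound on cells about two nights before reading with doxycycline added after day one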
# Hits are given with their value; 0 = inactive; ? = inconclusive; - = no result shown. Rows were chosen to be rich in hits. Some 4.8% of all compounds tested hit in one or more screens of this group.
SMILES,SKKanGAS inh,Beta apoptosis,XBP1 UPR activ,Mdm2 MdmX PPI,CHOP UPR activ,CSC inhib,Mdm2-MdmX conf,Full FLuc ctr
CNC(=O)c1cc(Oc2ccc(NC(=O)Nc3ccc(Cl)c(C(F)(F)F)c3)cc2)ccn1,-,-,0,97,0,124,89,52
Cc1ccc(C(=O)n2c(N)nc3ccccc32)cc1,?,0,0,52,0,0,44,98
O=Cc1ccc2ccc3cccnc3c2n1,0,0,0,0,0,0,-,-
O=C1C=C(c2ccc3ccccc3c2)C[C@@H](c2ccc(F)cc2)C1,-,0,0,52,0,0,0,-
O=C1C=C(O)CC(c2ccc(Cl)c(Cl)c2)C1 (stereo not drawn),0,0,0,0,0,0,-,-
Nc1ccc(C(=O)n2c3ccccc3c3ccccc32)cc1,0,0,0,60,0,0,57,63
Cc1ccc2oc(=O)n(CC(=O)OCCC(C)C)c2c1,0,0,0,0,0,0,-,-
COc1ccc2[nH]c(=O)c(-c3nnn(-c4ccc(Cl)c(Cl)c4)n3)cc2c1,0,0,0,0,0,0,-,-
CCN(CC)c1ccc(/C=N/NC(=O)c2nnn(-c3nonc3N)c2C(C)C)c(O)c1,58.6,91.4,0,71.5,0,0,88.3,0
COc1ccc(-c2nc3cc(C)ccn3c2NC(=O)c2ccccc2OC)cc1,0,0,0,0,0,0,-,-
Cc1cccc(C2(c3cccc(C)c3)CC2C(=O)Nc2ccc([N+](=O)[O-])cc2O)c1 (stereo not drawn),72,-,0,90,0,-,94,51
CC(C)c1nc(SCC(=O)Nc2nc3c(s2)CCCC3)c2ccccc2n1,0,0,0,85,0,0,64,45
O=C(CSc1n[nH]c(-c2ccccc2Cl)n1)NC1CCCCC1,0,0,0,0,0,0,-,-
Nc1ncn([C@H]2C[C@H](O)[C@@H](CO)O2)c(=O)n1,0,0,0,0,0,0,-,-
COc1cccc(CC2(CO)CCCN(Cc3cc4ccccc4[nH]3)C2)c1 (stereo not drawn),0,0,0,0,0,0,-,-
FC(F)(F)Sc1ccc(NC(=S)NCc2ccccc2)cc1,0,0,0,79.0,0,0,0,-
CC(=O)N1CCc2c(sc(NC(=O)CCS(=O)(=O)c3ccc(C)cc3)c2C#N)C1,0,0,0,52,0,0,41,78
Cc1nn(-c2cccc(Cl)c2)c(Cl)c1/C=N/NC(=O)c1cccs1,0,0,0,78.4,0,0,53.5,48.2
O=C(NC(=S)Nc1cccc2cnccc12)c1ccccc1,0,0,0,61,0,0,0,-
O=C(CNC(=O)c1cccs1)Nc1ncccc1O,0,0,0,0,0,0,-,-
CCc1ccc(NC(=O)CSc2nc3ncc(Br)cc3[nH]2)cc1,0,0,0,0,0,0,-,-
COc1ccc(-c2cc(-c3cccs3)c(C#N)c(SCC(=O)NCc3ccccc3OC)n2)cc1,0,0,0,84,0,0,0,-
Cc1nn(C)c(C)c1CCC(=O)N1CCCC(N2CCN(c3ccc(F)cc3)CC2)C1 (stereo not drawn),0,-,0,0,0,0,-,-
COc1ccc(Br)cc1C(=O)Nc1ccccc1N1CCCC1,0,0,0,0,0,0,-,-
COc1ccc(N2CC(O)=C(c3nc(-c4ccccc4)cs3)C2=N)cc1,0,0,0,0,0,0,-,-
SMILES,SKKanGAS inh,Beta apoptosis,XBP1 UPR activ,Mdm2 MdmX PPI,CHOP UPR activ,CSC inhib,Mdm2-MdmX conf,Full FLuc ctr
O=C(C1=C[C@@H](C2CCCCC2)C[C@@H](OCc2ccc(CO)cc2)O1)N1CCN(Cc2ccc3c(c2)OCO3)CC1,0,0,0,0,0,0,-,-
Oc1c(N=NC(=S)Nc2ccccc2F)c2ccccc2n1Cc1ccc(Cl)cc1,57.7,0,0,53.5,0,0,46.0,68.5
O=C(Cc1cccs1)Nc1nc2c(s1)CCCC2,0,0,0,56,0,0,47,90
CCN1CCCC1CNC(=O)c1cc2c(-c3ccc(Cl)cc3)nn(C)c2s1 (stereo not drawn),0,-,0,65,0,0,0,-
NC(=O)N=Nc1c2[nH]c3ccccc3nc-2c2ccccc12,72,0,0,82,0,0,52,65
S=C(NCCNCc1ccccc1)NC1CCCCC1,0,0,0,51,0,0,0,-
CCn1c2ccccc2c2cc(NC(=O)COc3ccc(OC)cc3)ccc21,0,0,0,0,0,0,-,-
COc1ccccc1NC(=O)Nc1nc(CC(=O)Nc2ccc(N(C)C)cc2)cs1,0,-,0,0,0,0,-,-
COc1ccc(S(=O)(=O)N2CCCCCC2)cc1C(=O)N(C)Cc1ccc(C(C)(C)C)cc1,0,0,0,53,0,0,0,-
N/C(CCS(=O)(=O)c1ccc(Cl)cc1)=N\OC(=O)c1ccc(Cl)cc1,0,0,0,55,0,0,0,-
Cc1cc(C)nc(Nc2cccc(Cl)c2)n1,0,0,0,0,0,0,-,-
COc1ccc(C(=O)Nc2cccc(NC(=O)c3ccc(OC)c(OC)c3)n2)cc1OC,0,0,0,55,0,0,49,89
Cc1cc(C(=O)COC(=O)c2ccc3c(c2)OCO3)c(C)n1Cc1cccs1,0,0,0,0,0,0,-,-
COc1cc(OC)cc(-c2sc3ccc(OC)cc3c2-c2ccc(OCCN3CCCCC3)cc2)c1,-,-,0,62.7,0,-,0,-
CCN(CCCNC(=O)COc1cc(=O)n(CC)c2ccccc12)Cc1ccccc1,0,0,0,59,0,0,46,93
CC1CCN(C(=O)CN2c3cccc4cccc(c34)S2(=O)=O)CC1,-,0,0,0,0,-,-,-
